Assay results of several laboratories.
Lines come from different studies, so protocols differ.
Target: Atypical kinase COQ8A, mitochondrial (COQ8A, Homo sapiens, UniProt Q8NI60)

Structure (SMILES) | effect on | method | tested at | remaining binding [%]
C[C@@H](c1ccc(-n2cnc3c(N)ncnc32)cc1)N1CCc2nn(C)c(Cc3ccccc3)c2C1=O | binding | competition with immobilised ligand | 0.1 µM | 84
c1cnn2ncc(-c3ccnc(N4CCC45COC5)n3)c2c1 | binding | – | 1 µM | 100
O=C(c1ccc(Nc2nccc(-c3cc4ccccc4s3)n2)cc1)N1CCC(N2CCCC2)CC1 | binding | competition with immobilised ligand | 1 µM | 88
CN(C)c1nccc(-c2cnc3ncccn23)n1 | binding | – | 1 µM | 100
O=C(Nc1c[nH]nc1C(=O)NC1CCNCC1)c1cc(F)cc(F)c1 | binding | competition with immobilised ligand | 1 µM | 100
O=C(NCc1ncc(C(F)(F)F)cc1Cl)c1ccc2c(c1)C1(CCS(=O)(=O)CC1)[C@@H](C1CC1)N2S(=O)(=O)c1ccc(F)cc1 | cell-free assay | competition with immobilised ligand | 1 µM | 90
O=C(c1ccc(Nc2ncc(Cl)c(-c3cc4ccccc4s3)n2)cc1)N1CCC(N2CCCC2)CC1 | binding | competition with immobilised ligand | 1 µM | 78
CNCc1ccccc1-c1csc([C@H](C)Nc2nc(C)nc3cc(OC)c(OC)cc23)c1 | cell-free assay | competition with immobilised ligand | 1 µM | 91
CC1CCCN1c1nccc(-c2cnn3ncccc23)n1 (stereo not drawn) | binding | – | 1 µM | 100
NS(=O)(=O)c1cc(NC(=O)C2(c3ccccc3Cl)CC2)ccc1Oc1cccc(Cl)c1 | cell-free assay | competition with immobilised ligand | 1 µM | 100
N[C@@H]1CCN(c2nccc(-c3cnn4ncccc34)n2)C1 | binding | – | 1 µM | 100
Nc1ncc2c(n1)-c1c([nH]c3ccc(C#CC4CC4)cc13)CCCC2 | binding | competition with immobilised ligand | 1 µM | 96
CC(C)(C)c1ccc(-c2nc(CBr)nn2-c2cccc(O)c2)cc1 | cell-free assay | competition with immobilised ligand | 10 µM | 86
C[C@@H]1CN(c2ccc3ncc(-c4ccc5[nH]nc(C6CC6)c5c4)n3n2)C[C@H](C)O1 | binding | competition with immobilised ligand | 0.5 µM | 100
F[C@@H]1CCN(c2nccc(-c3cnn4ncccc34)n2)C1 | binding | – | 1 µM | 100
COc1cnc(Nc2cccc(S(N)(=O)=O)c2)nc1N1CCN(c2ccccc2)CC1 | binding | competition with immobilised ligand | 1 µM | 100
FC(F)(F)c1ccc2c(c1)nc(-c1cccnc1)n2C1CC1 | cell-free assay | competition with immobilised ligand | 1 µM | 100
C[C@H]1CCN(c2nccc(-c3cnn4ncccc34)n2)C1 | binding | – | 1 µM | 100
CS(=O)(=O)c1cc(C2(NC(=O)c3cncc4c3cnn4-c3ccc(F)cc3)CC2)ccn1 | cell-free assay | competition with immobilised ligand | 1 µM | 100
CNC(=O)[C@@H]1CC[C@@H](n2c(-c3ccc4cnccc4c3)nc3ccc(C(=O)NCc4cccc(C(N)=O)c4)cc32)C1 | binding | competition with immobilised ligand | 1 µM | 100
O=c1nc(-c2ccccn2)sc2ccccc12 | cell-free assay | competition with immobilised ligand | 1 µM | 88
c1cncc(-c2cccc(Nc3nccc(NC4CCCCC4)n3)c2)c1 | binding | competition with immobilised ligand | 10 µM | 81
CC(=O)C1=C(C)N(c2cccc(C(F)(F)F)c2)C(=O)N[C@@H]1c1ccc(C#N)nc1 | cell-free assay | competition with immobilised ligand | 1 µM | 100
O=C(NCCCN1CCOCC1)c1ccc(Nc2nccc(-c3cc4ccccc4s3)n2)cc1 | binding | competition with immobilised ligand | 1 µM | 90
